Consider six compounds from ChEMBL document CHEMBL3102763, “Synthesis, radiosynthesis and first in vitro evaluation of novel PET-tracers for the dopamine transporter: [(11)C]IPCIT and [(18)F]FE@IPCIT” (Bioorg Med Chem, 2013).

The target of data set [1] is T1, Sodium-dependent serotonin transporter (Homo sapiens, UniProt P31645). The data set can be described thus: Binding affinity to SERT (unknown origin). In short, it runs like this:
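Human SERT membranes (9 µg protein/unit) in 100 mM NaCl, 50 mM Tris-HCl pH 7.4, with [3H]imipramine as radioligand. Run as the DAT competition assay: 2 h incubation, centrifugation at about 40,000g and β-scintillation counting. IC50 and Ki are derived from competition plots.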

For data set [2], the target named is T2, Sodium-dependent noradrenaline transporter (Homo sapiens, UniProt P23975). In words: Binding affinity to NET (unknown origin). In short, it runs like this: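 Human NET membranes (3 µg protein/unit) in 100 mM NaCl, 50 mM Tris-HCl pH 7.4, with [3H]nisoxetine as radioligand. Run as the DAT competition assay: 2 h incubation, centrifugation at about 40,000g and β-scintillation counting. IC50 and Ki are derived from competition plots.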

For data set [3], the target named is T1, Sodium-dependent serotonin transporter. In words: Displacement of [3H][…] from human SERT after 2 hrs by liquid scintillation counting analysis.
The target of data set [4] is T3, Sodium-dependent dopamine transporter (Homo sapiens, UniProt Q01959). The data set can be described thus: Displacement of [3H]WIN35428 from human DAT after 2 hrs by liquid scintillation counting analysis. Put shortly:
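Competition binding on human DAT membranes (12.7 µg protein/unit) in 100 mM NaCl, 50 mM Tris-HCl pH 7.4, with [3H]WIN 35,428 added as a 3 nM solution. Nonspecific binding defined with 10 µM GBR 12909. After 2 h incubation, bound label is pelleted at about 40,000g, washed twice with ice-cold buffer and counted by β-scintillation. IC50 and Ki come from competition plots, three assays each in triplicate.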
(In general: Loss of bound radioactivity is the signal in a displacement assay; it reports binding, not function.)

Data set [5] in a line: Lipophilicity, log D of the compound. The format is physicochemical. The following applies: octanol/water. Put shortly:
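HPLC method on a short polymeric ODP-50 column, with toluene and triphenylene co-injected as standards of known logD and k'. A linear gradient runs from 10% MeOH/90% 25 mM phosphate buffer to 100% methanol over 9.4 min at 1.5 mL/min.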

For data set [6], the target named is T2, Sodium-dependent noradrenaline transporter. In words: Displacement of [3H][…] from human NET after 2 hrs by liquid scintillation counting analysis.
The nature of data set [7]: Drug metabolism in human liver microsomes after 1 hr by radio-HPLC analysis relative to control. Format: ADME. The following applies: read-out: Drug metabolism. In short, it runs like this:
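Pooled human liver microsomes are preincubated 5 min at 37 °C in pH 7.4 phosphate buffer with an NADPH-generating system. Formulated radiotracer (6 µL) is then added in 300 µL final volume, with ethanol at or below 2%. Incubations are quenched with one volume MeOH/ACN (10/1), vortexed and centrifuged. Supernatants are analysed by radio-HPLC for percent intact tracer.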
On the technique in general: Microsomes from liver hold many membrane-bound enzymes, among them those of drug oxidation.

A short description of data set [8]: Metabolic stability in human plasma assessed as compound remaining after 1 hr by radio-HPLC analysis. Format: ADME, cell-free. Particulars: read-out: Stability. Put shortly:
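Radiotracer (10 µL) incubated in 500 µL pooled Li-heparin human plasma at 37 °C for up to 60 min, with ethanol kept at or below 2% final. Aliquots are quenched with one volume of ice-cold MeOH/ACN (10/1) and centrifuged (23,000g, 4 min, 5 °C). Supernatants are analysed by radio-HPLC for percent […].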

Data set [9] relates to CES1b/CES1c/CES2. In words: Metabolic stability assessed as human CES1b/CES1c/CES2-mediated hydrolysis measuring compound remaining after 60 mins by radio-HPLC analysis. Format: ADME. Particulars: human carboxylesterases CES1b, CES1c and CES2, read-out: Stability. Put shortly: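 A 1/1/1 mixture (20 µL) of human CES1b, CES1c and CES2 (each 5 mg/mL) is diluted with 270 µL phosphate buffer pH 7.4. Radiotracer (6 µL) is incubated in it, quenched with MeOH/ACN (10/1) and centrifuged. Supernatants are analysed by radio-HPLC for percent intact tracer.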

Data set [10] addresses T3, Sodium-dependent dopamine transporter. The data set can be described thus: Binding affinity to DAT (unknown origin). In short, it runs like this:
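Competition binding on human DAT-expressing membranes (12.7 µg protein/unit) in 50 mM Tris-HCl, 100 mM NaCl, pH 7.4. The radioligand was ³H-WIN 35,428, added from a 3 nM solution. Non-specific binding was defined with 10 µM GBR 12909. After 2 h incubation, membranes were pelleted at about 40,000g and washed with ice-cold buffer, then counted by β-scintillation. IC50/Ki came from competition plots: three assays, each in triplicate.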

The species entered for data set [11] is Homo sapiens. In words: Selectivity ratio of Ki for human NET to Ki for human DAT. Put shortly:
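Ratio of Ki values from competition binding on human NET membranes ([3H]nisoxetine) and human DAT membranes ([3H]WIN 35,428). Both were measured in 100 mM NaCl, 50 mM Tris-HCl pH 7.4 with 2 h incubation and scintillation counting.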

The species entered for data set [12] is Homo sapiens. The data set can be described thus: Selectivity ratio of Ki for human SERT to Ki for human DAT. Put shortly: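 Ratio of Ki values from competition binding on human SERT membranes ([3H]imipramine) and human DAT membranes ([3H]WIN 35,428). Both were measured in 100 mM NaCl, 50 mM Tris-HCl pH 7.4 with 2 h incubation and scintillation counting.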

Bounds are passed on as bounds.

T3 sequence (Q01959 whole entry): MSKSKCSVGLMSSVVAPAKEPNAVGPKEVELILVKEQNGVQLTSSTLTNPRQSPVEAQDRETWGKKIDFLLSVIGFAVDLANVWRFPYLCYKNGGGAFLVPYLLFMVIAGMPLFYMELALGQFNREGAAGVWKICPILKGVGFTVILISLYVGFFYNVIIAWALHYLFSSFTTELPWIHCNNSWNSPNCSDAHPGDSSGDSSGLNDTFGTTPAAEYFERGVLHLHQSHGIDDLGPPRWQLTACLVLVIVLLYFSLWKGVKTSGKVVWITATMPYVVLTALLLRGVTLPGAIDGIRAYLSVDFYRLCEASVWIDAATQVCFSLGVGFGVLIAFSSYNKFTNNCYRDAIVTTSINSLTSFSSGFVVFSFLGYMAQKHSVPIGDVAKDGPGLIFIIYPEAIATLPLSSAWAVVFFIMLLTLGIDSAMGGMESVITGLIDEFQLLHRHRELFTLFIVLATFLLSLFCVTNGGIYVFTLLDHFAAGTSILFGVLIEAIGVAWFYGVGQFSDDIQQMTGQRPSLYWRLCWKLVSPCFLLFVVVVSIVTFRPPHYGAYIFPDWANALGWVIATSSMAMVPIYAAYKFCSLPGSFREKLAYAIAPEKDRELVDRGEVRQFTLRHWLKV
T1 sequence (P31645 whole entry): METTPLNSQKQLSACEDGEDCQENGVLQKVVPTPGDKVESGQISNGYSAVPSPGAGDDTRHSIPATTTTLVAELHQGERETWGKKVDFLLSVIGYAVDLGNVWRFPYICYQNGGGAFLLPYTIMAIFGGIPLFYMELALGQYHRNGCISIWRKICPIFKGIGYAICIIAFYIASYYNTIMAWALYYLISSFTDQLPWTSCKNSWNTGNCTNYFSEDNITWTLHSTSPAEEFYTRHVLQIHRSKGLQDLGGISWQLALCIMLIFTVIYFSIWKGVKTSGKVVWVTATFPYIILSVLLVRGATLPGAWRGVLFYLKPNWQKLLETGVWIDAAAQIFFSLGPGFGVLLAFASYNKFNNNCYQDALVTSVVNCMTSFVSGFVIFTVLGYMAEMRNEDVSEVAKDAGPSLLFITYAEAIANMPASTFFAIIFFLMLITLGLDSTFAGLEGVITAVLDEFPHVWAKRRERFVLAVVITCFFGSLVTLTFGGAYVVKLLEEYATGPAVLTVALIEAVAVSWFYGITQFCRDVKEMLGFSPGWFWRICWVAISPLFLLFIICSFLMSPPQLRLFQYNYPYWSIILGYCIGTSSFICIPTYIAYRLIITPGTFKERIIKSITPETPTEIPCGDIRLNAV
T2 sequence (P23975 whole entry): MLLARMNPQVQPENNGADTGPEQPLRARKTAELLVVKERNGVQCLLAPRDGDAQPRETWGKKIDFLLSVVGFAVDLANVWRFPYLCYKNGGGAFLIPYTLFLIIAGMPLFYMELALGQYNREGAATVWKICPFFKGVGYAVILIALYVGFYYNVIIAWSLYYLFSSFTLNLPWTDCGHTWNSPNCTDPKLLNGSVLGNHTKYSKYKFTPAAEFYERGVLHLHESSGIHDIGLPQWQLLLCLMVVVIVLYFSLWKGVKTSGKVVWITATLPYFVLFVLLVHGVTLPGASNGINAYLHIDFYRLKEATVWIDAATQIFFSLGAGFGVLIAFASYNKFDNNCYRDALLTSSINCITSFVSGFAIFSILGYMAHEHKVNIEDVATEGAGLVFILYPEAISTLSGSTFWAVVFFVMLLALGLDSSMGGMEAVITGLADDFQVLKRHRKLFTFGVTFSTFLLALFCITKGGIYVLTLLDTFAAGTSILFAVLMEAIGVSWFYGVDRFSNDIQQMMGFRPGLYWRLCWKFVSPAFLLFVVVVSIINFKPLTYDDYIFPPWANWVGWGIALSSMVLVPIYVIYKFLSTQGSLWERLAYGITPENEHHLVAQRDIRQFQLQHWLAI

One may read the Ki as a measure of affinity in units of concentration, obtained from inhibition or displacement. Consider `COC(=O)[C@H]1[C@@H](c2ccc(C)cc2)C[C@@H]2CC[C@H]1N2C/C=C/I`, for which the Ki was 0.5 µM in data set [1] and above 1 µM in [2].

As a reminder, the logD is the decadic logarithm of the distribution of all forms, ionised or not, between an organic phase and buffer at a given pH. A high value points to higher lipophilicity. `O=C(O)[C@H]1[C@@H](c2ccc(I)cc2)C[C@@H]2CC[C@H]1N2C/C=C/I`: the inhibition constant Ki in [3] stood at 0.0714 µM; in data set [4] it was 0.037 µM; in [6], 0.785 µM. Besides, the logD in data set [5] was determined as 0.8.

For `O=C(OCC[18F])[C@H]1[C@@H](c2ccc(I)cc2)C[C@@H]2CC[C@H]1N2C/C=C/I`, in [7], the metabolised at 1 h amounted to 71.6%. Also, the remaining at 1 h in [8] came to 100%; in data set [9], 92%.

Take `COC(=O)[C@H]1[C@@H](c2ccc(I)cc2)C[C@@H]2CC[C@H]1N2C`: the Ki is 0.0292 µM in data set [1], 0.00634 µM in data set [10] and 0.0328 µM in [2].

Consider `O=C(OCCF)[C@H]1[C@@H](c2ccc(I)cc2)C[C@@H]2CC[C@H]1N2C/C=C/I`, for which the figures for the Ratio Ki in data set [11] and in data set [12] were 115 and 1.8, respectively. Further, the inhibition constant Ki in [3] worked out at 0.0024 µM; in [4], 0.00133 µM; in data set [6], 0.153 µM. This compound showed a pH-dependent lipophilicity (logD) in data set [5] of 5.39.

Turning to `COC(=O)[C@H]1[C@@H](c2ccc(I)cc2)C[C@@H]2CC[C@H]1N2C/C=C/I`, the Ratio Ki in data set [11] came to 11. The Ki in data set [3] is 0.0015 µM; in data set [4] it was 0.00172 µM; in [6], 0.02 µM. Further, the metabolised at 1 h in [7] stood at 46.4%. Also, the remaining at 1 h in data set [8] worked out at 100%; in [9], 92%. The compound further gave a pH-dependent lipophilicity (logD) in data set [5] of 5.29.
